Source: ChEMBL document CHEMBL1131140, “Synthesis and antimalarial activities of fluoroalkyl derivatives of dihydroartemisinin” (J Med Chem, 1998)

Test system: Plasmodium falciparum
Test: In vitro antimalarial activity for Plasmodium falciparum W-2
Format: functional, organism-based
Outline: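 P. falciparum W-2 cultured in A+ human erythrocytes, RPMI with 10% A+ human serum, 25 mM HEPES, 25 mM NaHCO3, 37 °C, 10% O2/6% CO2/84% N2. Assay at 0.5% parasitemia, 1.5% hematocrit; 2-fold dilutions (methanol stocks), final 1.6–200 nM in triplicate; [3H]hypoxanthine uptake over 42 h; IC50 by nonlinear regression of log dose–response; mean of ≥3 experiments.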

Compound | IC50 [µM]
CCOC(=O)C(OC1O[C@@H]2OC3(C)CC[C@H]4[C@H](C)CC[C@@H]([C@H]1C)[C@@]24OO3)C(F)(F)F (single isomer, unassigned) | 0.061
CO[C@H]1O[C@@H]2O[C@@]3(C)CC[C@H]4[C@H](C)CC[C@@H]([C@H]1C)[C@@]24OO3 [ARTEMETHER] | 0.0054
C[C@@H]1CC[C@H]2[C@@H](C)C(OCC(F)(F)C(F)(F)F)O[C@@H]3OC4(C)CC[C@@H]1[C@]32OO4 (single isomer, unassigned) | 0.027
C[C@@H]1CC[C@H]2[C@@H](C)C(OCC(F)(F)C(F)(F)C(F)(F)F)O[C@@H]3OC4(C)CC[C@@H]1[C@]32OO4 (single isomer, unassigned) | 0.036
C[C@@H]1CC[C@H]2[C@@H](C)C(OC(c3ccccc3)C(F)(F)F)O[C@@H]3OC4(C)CC[C@@H]1[C@]32OO4 (single isomer, unassigned) | 0.066
C[C@@H]1CC[C@H]2[C@@H](C)C(OC(C(F)(F)F)C(F)(F)F)O[C@@H]3OC4(C)CC[C@@H]1[C@]32OO4 (single isomer, unassigned) | 0.034
C[C@@H]1CC[C@H]2[C@@H](C)C(OC(c3ccccc3)(C(F)(F)F)C(F)(F)F)O[C@@H]3OC4(C)CC[C@@H]1[C@]32OO4 (single isomer, unassigned) | 0.038
C[C@H]1C(OCC(F)(F)F)O[C@@H]2OC3(C)CC[C@H]4[C@H](C)CCC1[C@@]24OO3 (single isomer, unassigned) | 0.031
CC(OC1O[C@@H]2OC3(C)CC[C@H]4[C@H](C)CC[C@@H]([C@H]1C)[C@@]24OO3)C(F)(F)F (single isomer, unassigned) | 0.035
C[C@@H]1CC[C@H]2[C@@H](C)C(OCC(F)(F)C(F)C(F)(F)F)O[C@@H]3OC4(C)CC[C@@H]1[C@]32OO4 (single isomer, unassigned) | 0.034
C[C@@H]1CC[C@H]2[C@@H](C)[C@](O)(C(F)(F)F)O[C@@H]3OC4(C)CC[C@@H]1[C@]32OO4 (single isomer, unassigned) | 0.0026
COC1O[C@@H]2OC3(C)CC[C@H]4[C@H](C)CC[C@@H]([C@H]1C)[C@@]24OO3 (single isomer, unassigned) | 0.0075
